# High-throughput results as filed in PubChem BioAssay.
# Sampled rows, rich in hits. Any-hit rate of the full collection: about 9.6%.
# HCT116 PTEN-null: growth suppression of PTEN-null HCT116, primary screen, cell-based, CellTiter-Glo. HCT116 PTEN-null viability, 60 h; stronger effect = lower value. viability, % at 10 µM. 1.2% of 140,000 active. AID 827, 2007;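 active means viability at or below a set limit, 4 SD under the median of all tested compounds, cut at about 3.7% in these data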;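 further: PTEN knockout HCT116 line with beta catenin targeted HCT116 as companion control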
# bCat KO growth: primary screen for growth suppressors in beta-catenin knockout HCT116 cells (colon tumor, human) | HCT116 beta-catenin knockout viability, CellTiter-Glo, 60 h; stronger effect = lower value | viability, % at 10 µM | 1.5% of 140,000 active | AID 818, 2007;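 active means viability at or under a set limit, the compound median less 4 SD, cut at about 6% in these data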;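 further: 0% = Hyamine 1622 control at 20 µM and 100% = untreated cell control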
# L major viab: Leishmania major promastigote growth inhibition, primary screen | Leishmania major promastigotes, resazurin fluorescence viability | inhibition, % at 10 µM | 9% of 200,000 active | AID 1063, 2008; in the data active means inhibition above about 50%;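 further: promastigotes grown with compound for 44 hours at 28 °C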
# TNAP act hi DEA: TNAP activators at high phosphate acceptor level, primary screen, biochemical, luminescence, uHTS. Alkaline phosphatase, tissue-nonspecific isozyme (Homo sapiens), P05186. purified TNAP, CDP-star luminescence, 1 M DEA, 30 min; stronger effect = higher value; 0 = EDTA background, 1 = DMSO-only activity. activation factor at 20 µM. 200,000 tested, under 10 active. AID 1136, 2008;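 active means activation factor at least 2 at 20 µM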
# Target sequence (P05186 whole entry, looked up): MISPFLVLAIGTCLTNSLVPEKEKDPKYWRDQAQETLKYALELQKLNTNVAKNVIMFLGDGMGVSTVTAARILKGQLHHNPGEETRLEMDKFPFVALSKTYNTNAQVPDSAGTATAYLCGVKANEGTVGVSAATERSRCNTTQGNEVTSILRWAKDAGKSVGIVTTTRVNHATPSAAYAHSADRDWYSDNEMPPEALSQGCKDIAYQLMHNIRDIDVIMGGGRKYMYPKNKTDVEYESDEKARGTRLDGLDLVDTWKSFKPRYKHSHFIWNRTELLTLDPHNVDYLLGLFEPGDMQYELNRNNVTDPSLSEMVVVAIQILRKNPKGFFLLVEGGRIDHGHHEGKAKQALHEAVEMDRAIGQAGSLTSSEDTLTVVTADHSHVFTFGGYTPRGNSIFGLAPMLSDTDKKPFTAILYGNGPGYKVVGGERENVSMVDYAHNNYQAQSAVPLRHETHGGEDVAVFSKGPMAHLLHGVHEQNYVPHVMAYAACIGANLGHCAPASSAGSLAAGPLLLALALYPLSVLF
#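 Dosing: 20 µM single point. System: human TNAP. Amount: TNAP 1/800 final. Incubation: 30 min, room temperature. Read-out: TNAP activation factor scaled between EDTA and DMSO control wells. Signal: luminescence from CDP-star hydrolysis. Medium: 1 M DEA, pH 9.8, Mg2+, Zn2+. Control set: EDTA negative control, DMSO positive control.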
# TNAP inh hiacc: human TNAP enzyme inhibitors, primary screen, biochemical, luminescent, high phosphate acceptor level, uHTS; Alkaline phosphatase, tissue-nonspecific isozyme (Homo sapiens), P05186; purified TNAP, CDP-star luminescence, 1 M DEA; 0.03% of 200,000 active; inhibition, % at 20 µM;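 active means over 50% inhibition of tissue-nonspecific alkaline phosphatase at 20 µM in the single-dose screen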;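 further: plate controls were DMSO wells for no effect and EDTA-quenched wells as full inhibition for full effect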
# TNAP inh no acc: human TNAP enzyme inhibitors, primary screen, biochemical, luminescent, no phosphate acceptor, uHTS; Alkaline phosphatase, tissue-nonspecific isozyme (Homo sapiens), P05186; purified TNAP, CDP-star luminescence, 30 min; inhibition, % at 20 µM; 0.26% of 200,000 active; AID 1012, 2008;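 active means tissue-nonspecific alkaline phosphatase inhibition above about 50% at 20 µM in the single-dose screen, limit read from the data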;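 further: 0% = DMSO negative control and 100% = EDTA positive control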
# Starred values were filed as active, the others as inactive; nt = not tested or not shown.
SMILES,HCT116 PTEN-null,bCat KO growth,L major viab,TNAP act hi DEA,TNAP inh hiacc,TNAP inh no acc
O=C(CSc1nnc(Cc2cccs2)n1C1CCCCC1)N1CCCc2ccccc21,64,73,95*,1.1,-7,-1
CCC(=O)NNc1nc2c(C)cc(C)cc2s1,nt,nt,-6,1,0,-159
CN(C)S(=O)(=O)c1cccc(NC(=S)NCCCn2ccnc2)c1,nt,nt,-5,1,-3,3
Cc1ccccc1/C(N)=N/O,101,84,-3,0.9,7,4
O=C(CN1C(=O)COc2ccccc21)N(Cc1cccnc1)Cc1ccccc1F,87,84,96*,1,1,-2
COc1ccc(-c2cc(-c3ccc(OC)cc3)c(C#N)c(SC)n2)cc1,64,64,1,1,-4,-12
CCN(CC)S(=O)(=O)c1ccc(OC)c(NC(=O)c2cccs2)c1,nt,nt,8,1,-1,-6
CCC(C)NCCOCCOc1cc(C)c(Cl)c(C)c1 (centres undefined),nt,nt,87*,1.1,-7,-10
O=C(OC1CCCCC1)c1ccc(NC(=O)C2CCCCC2)cc1,66,69,87*,1,-4,-19
CC1=CC(=O)N(c2ccc(C)cc2)C1c1ccc(Cl)cc1 (centres undefined),70,74,61*,1,-2,-8
CCc1ccc(C(=O)N2CCC(c3nc4ccccc4s3)CC2)cc1,83,83,87*,1,-3,-7
Cc1ccc(S(=O)(=O)N2CCC(C(=O)NCCc3ccccc3)CC2)cc1,101,94,-2,1.1,-7,-3
CCOC(=O)C1(CCOC)CCN(Cc2nc(C(C)C)cs2)CC1,nt,nt,-5,1,0,-5
COc1ccc(S(=O)(=O)Nc2cccc(F)c2)cc1C,nt,nt,65*,1.1,-5,-11
CC(=O)C1=C(C)NC(SCC(=O)c2ccc(-c3ccccc3)cc2)=C(C#N)C1c1cccnc1 (centres undefined),18,21,30,1,0,0
CCc1cccc(CC)c1NC(=O)CSc1nnc(CCC(=O)O)c(=O)[nH]1,nt,nt,-9,1,0,0
CSc1ccccc1C(=O)C1CCCN(S(=O)(=O)N(C)C)C1 (centres undefined),nt,nt,89*,1.1,-10,-10
Cc1cccc2sc(NC(=O)c3cc(S(=O)(=O)N(C)C)ccc3N3CCCC3)nc12,nt,nt,52*,1,-4,-5
O=S(=O)(Cc1ccc(Cl)cc1)N1CCN(Cc2ccccc2)CC1,58,62,7,1,2,-1
O=C(C/C=N\OCc1ccc([N+](=O)[O-])cc1)Nc1ccc(Br)cc1,nt,nt,2,1.1,-6,-6
Cc1cc2n(n1)C(c1ccc3c(c1)OCO3)Nc1ccccc1-2 (centres undefined),96,95,5,1.1,-7,-10
Cc1sc2nc(CSc3ccccc3)nc(NCCN(C)C)c2c1C,55,46,92*,1,0,-14
CC1(C)Cc2c(c(N3CCOCC3)nc3sc4c(NCc5ccccc5)nnnc4c23)CS1,3.2*,7,24,1.1,-6,5
O=C(Nc1ccc(NC(=O)C2CCCCC2)nc1)c1ccco1,89,100,86*,1,-2,-12
O=C(O)c1ccc(N/N=C/c2ccc(F)c(F)c2)cc1,106,103,4,1,5,-6
OCc1nc2ccccc2n1CCCOc1ccc(Br)cc1,71,65,29,1,-1,-22
CC1CCN(c2nc(Cl)nc(Nc3ccc([N+](=O)[O-])cc3)n2)CC1,13,2.2*,23,1,0,1
